According to ChEMBL document CHEMBL1153088, “Discovery of benzo[g]indol-3-carboxylates as potent inhibitors of microsomal prostaglandin E(2) synthase-1” (Bioorg Med Chem, 2009):
Calls of active or inactive are those of the source. The calls are words filed in the database; no cut-off is given here.

How the values were obtained:
[1] = biological target: T1, Prostaglandin E synthase (Homo sapiens) (UniProt O14684); assay: Inhibition of mPGES1 in IL1-beta induced human A549 cells assessed as PGE2 production at 5 uM preincubated for 10 mins; format: cell-based
T1 sequence (whole entry): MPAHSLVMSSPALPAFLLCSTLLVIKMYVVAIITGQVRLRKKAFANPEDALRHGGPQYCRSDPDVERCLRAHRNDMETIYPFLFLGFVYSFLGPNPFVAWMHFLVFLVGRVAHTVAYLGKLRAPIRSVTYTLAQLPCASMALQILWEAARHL
Method in brief: (§1)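 Intact IL-1β-induced A549 cells (4×10^6/ml PBS, 1 mM CaCl2) were preincubated with compound (DMSO ≤0.3%) for 10 min at 37 °C. They were then stimulated with 2.5 µM A23187 plus 1 µM AA and [3H]AA (18.4 kBq) for 15 min, and the reaction was stopped on ice. [3H]PGE2 was separated by RP-18 SPE/HPLC and counted by liquid scintillation.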

[2] = biological target: T1, Prostaglandin E synthase (Homo sapiens); assay: Inhibition of mPGES1 in IL1-beta induced human A549 cells assessed as PGE2 production at 30 uM preincubated for 10 mins; format: cell-based; design: scale not given: the % may be the effect or the level left
Method in brief: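 Intact IL-1β-induced A549 cells (4×10^6/ml PBS, 1 mM CaCl2) were preincubated with compound (DMSO ≤0.3%) for 10 min at 37 °C. [3H]PGE2 was separated by RP-18 SPE/HPLC and counted by liquid scintillation.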

[3] = biological target: T2, Prostaglandin E synthase (Homo sapiens, UniProt O14684); assay: Inhibition of mPGES1 in IL1-beta induced human A549 cells assessed as PGE2 production preincubated for 10 mins; format: cell-based; method in brief: as §1
T2 sequence (O14684 whole entry): T1 sequence (whole entry)

[4] = biological target: T1, Prostaglandin E synthase (Homo sapiens); assay: Inhibition of mPGES1 in IL1-beta induced human A549 cell microsomal membrane at 10 uM assessed as enzyme residual activity by PGE2 formation assay relative to untreated control; format: microsomes; settings: Microsome
Method in brief: (§2)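 Microsomes from A549 cells treated with IL-1β (1 ng/ml, 72 h) were used at 50 µg/ml in 0.1 M potassium phosphate pH 7.4 with 2.5 mM glutathione. Compound (DMSO 1% final) was preincubated 15 min at 4 °C, then PGH2 was added (20 µM final) for 1 min at 4 °C.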

[5] = system: A549; assay: Toxicity in human A549 cells assessed as reduction of cell viability by MTT assay; format: cell-based
Method in brief: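 A549 cells (4×10^4 per 100 µl) were plated for 16 h, then exposed to compounds at 30 µM (DMSO ≤0.3%) for 5 h. MTT was added for 4 h, formazan was solubilized in 10% SDS/20 mM HCl, and absorbance at 595 nm was read relative to vehicle-treated cells.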

[6] = biological target: T3, Prostaglandin G/H synthase 2 (Homo sapiens) (UniProt P35354); assay: Inhibition of COX2 in IL1-beta induced human A549 cells assessed as 6-keto-PGF1-alpha formation up to 30 uM preincubated for 15 mins by ELISA; format: cell-based
T3 sequence (whole entry): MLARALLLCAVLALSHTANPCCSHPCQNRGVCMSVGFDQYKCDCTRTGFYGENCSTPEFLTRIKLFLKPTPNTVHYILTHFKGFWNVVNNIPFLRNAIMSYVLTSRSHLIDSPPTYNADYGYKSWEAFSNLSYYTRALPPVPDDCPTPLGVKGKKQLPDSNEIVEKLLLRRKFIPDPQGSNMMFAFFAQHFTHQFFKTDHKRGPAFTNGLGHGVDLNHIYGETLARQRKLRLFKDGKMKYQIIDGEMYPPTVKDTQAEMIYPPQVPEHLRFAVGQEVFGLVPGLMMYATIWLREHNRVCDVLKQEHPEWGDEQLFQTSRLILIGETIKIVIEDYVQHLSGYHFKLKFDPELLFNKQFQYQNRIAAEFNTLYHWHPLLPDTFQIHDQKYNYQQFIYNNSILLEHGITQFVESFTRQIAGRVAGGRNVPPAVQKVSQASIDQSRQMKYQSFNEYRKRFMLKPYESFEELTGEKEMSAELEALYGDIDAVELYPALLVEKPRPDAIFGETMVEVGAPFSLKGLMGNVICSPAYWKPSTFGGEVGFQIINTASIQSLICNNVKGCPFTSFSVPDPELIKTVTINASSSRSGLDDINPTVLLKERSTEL
Method in brief: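 A549 cells were induced with IL-1β (1 ng/ml, 72 h, 2% FCS). Cells at 5×10^6 per ml PBS with 1 mM CaCl2 were preincubated 15 min at 37 °C, then given 30 µM AA for 15 min at 37 °C, and the reaction was stopped on ice. Released 6-keto PGF1α was measured by monoclonal-antibody ELISA with β-galactosidase tracer read at 550 nm.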

[7] = biological target: T2, Prostaglandin E synthase; assay: Inhibition of mPGES1 in IL1-beta induced human A549 cell microsomal membrane assessed as blockade of conversion of PGH2 to PGE2; format: microsomes, Microsome; method in brief: as §2
[8] = biological target: T4, Prostaglandin G/H synthase 1 (Ovis aries) (UniProt P05979); assay: Inhibition of ovine COX1 assessed as residual enzyme activity at 10 uM relative to untreated control
T4 sequence (whole entry): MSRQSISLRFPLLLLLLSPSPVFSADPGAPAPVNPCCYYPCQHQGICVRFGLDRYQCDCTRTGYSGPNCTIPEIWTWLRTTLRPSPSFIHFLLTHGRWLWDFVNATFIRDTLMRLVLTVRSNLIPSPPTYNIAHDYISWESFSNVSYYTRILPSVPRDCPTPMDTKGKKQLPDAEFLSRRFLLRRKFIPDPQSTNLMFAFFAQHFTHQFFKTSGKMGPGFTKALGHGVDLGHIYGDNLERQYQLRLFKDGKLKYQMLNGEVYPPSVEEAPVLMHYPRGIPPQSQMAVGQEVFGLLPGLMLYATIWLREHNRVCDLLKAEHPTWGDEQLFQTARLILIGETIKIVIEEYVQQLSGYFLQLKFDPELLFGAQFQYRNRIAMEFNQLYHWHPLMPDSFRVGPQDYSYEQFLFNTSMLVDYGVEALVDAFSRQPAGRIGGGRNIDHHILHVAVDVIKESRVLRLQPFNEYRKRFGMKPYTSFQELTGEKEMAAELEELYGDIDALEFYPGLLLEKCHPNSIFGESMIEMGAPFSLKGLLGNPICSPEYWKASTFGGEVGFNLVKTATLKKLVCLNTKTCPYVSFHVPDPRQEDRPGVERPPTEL
Method in brief: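 Purified ovine COX-1 (50 units) in 1 ml of 100 mM Tris pH 8 containing 5 mM glutathione, 5 µM hemoglobin and 100 µM EDTA was preincubated with compound for 5 min at 4 °C and prewarmed 60 s at 37 °C. The reaction was started with 5 µM AA and run 5 min at 37 °C, and 12-HHT was analysed by HPLC.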

[9] = biological target: Prostaglandin G/H synthase 1 (Homo sapiens) (UniProt P23219); assay: Inhibition of COX1 in platelets assessed as inhibition of 12-HHT formation at 10 uM by RP-HPLC
Method in brief: (§3)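 Freshly isolated human platelets (10^8/ml PBS with 1 mM CaCl2) were preincubated with compound (DMSO ≤0.3%), then stimulated with 5 µM AA for 5 min at 37 °C. 12-HHT was extracted and quantified by RP-HPLC. Mean ± SE, n=3–5.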

[10] = biological target: Prostaglandin G/H synthase 1 (Homo sapiens) (UniProt P23219); assay: Inhibition of COX1 in platelets assessed as inhibition of 12-HHT formation up to 30 uM uM by RP-HPLC; method in brief: as §3
[11] = system: Rattus norvegicus; assay: Antiinflammatory activity in Wistar Han rat assessed as reduction in inflammatory cell numbers at 5 mg/kg, ip administered 30 mins before carrageenan challenge; format: functional, organism-based; design: dose 5 mg/kg
[12] = system: Mus musculus; assay: Antiinflammatory activity in CD1 mouse assessed as inhibition of carrageenan-induced paw edema at 5 mg/kg, ip administered 30 mins before carrageenan challenge relative to untreated control; format: functional; settings: route intraperitoneal
Method in brief: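 Male adult CD1 mice, n=10 per group, given the compound ip (vehicle 2% DMSO) 30 min before subplantar 1% λ-carrageenan in saline (0.05 ml). Paw volume was measured double blind by hydroplethysmometer just before injection and at 2, 4 and 6 h. Inhibition was taken at the 4 h reading versus vehicle.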

[13] = system: Rattus norvegicus; assay: Antiinflammatory activity in Wistar Han rat assessed as reduction in exudate volume at 5 mg/kg, ip administered 30 mins before carrageenan challenge; format: functional, organism-based; design: dose 5 mg/kg

Chain of Prostaglandin G/H synthase 1 (Homo sapiens) (P23219 whole entry): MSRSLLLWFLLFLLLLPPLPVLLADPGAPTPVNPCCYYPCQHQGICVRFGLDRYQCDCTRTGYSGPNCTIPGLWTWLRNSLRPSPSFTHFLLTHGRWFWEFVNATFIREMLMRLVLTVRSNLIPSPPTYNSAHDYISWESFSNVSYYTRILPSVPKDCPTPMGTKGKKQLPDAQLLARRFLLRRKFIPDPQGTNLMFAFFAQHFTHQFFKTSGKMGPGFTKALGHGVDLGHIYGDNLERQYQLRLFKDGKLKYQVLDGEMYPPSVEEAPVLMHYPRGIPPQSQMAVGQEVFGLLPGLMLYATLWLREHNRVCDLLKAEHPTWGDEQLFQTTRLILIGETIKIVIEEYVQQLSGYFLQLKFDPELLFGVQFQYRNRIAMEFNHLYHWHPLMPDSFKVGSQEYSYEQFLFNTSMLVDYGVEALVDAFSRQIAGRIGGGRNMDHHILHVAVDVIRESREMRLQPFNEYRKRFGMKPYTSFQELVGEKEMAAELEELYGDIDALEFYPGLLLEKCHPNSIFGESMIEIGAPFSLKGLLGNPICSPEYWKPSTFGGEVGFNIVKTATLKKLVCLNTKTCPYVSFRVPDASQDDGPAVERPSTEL

Activity [4] | IC50 [7] | inhibition [8] | Activity [8] | SMILES | further results
57% | – | – | – | CCOC(=O)c1c(CCc2cccc(Cl)c2)[nH]c2c1cc(O)c1ccccc12 | –
28% | 2800 nM | – | 66% | CCOC(=O)c1c(Cc2cccc(Cl)c2)[nH]c2c1cc(O)c1ccc(-c3ccccc3)cc12 | –
25% | 3100 nM | inactive | – | CCOC(=O)c1c(Cc2cccc(Cl)c2)n(-c2ccc(-c3ccccc3)cc2)c2ccc(O)cc12 | –

Further lines, the compound ahead of its results:

SMILES | Activity [4] | IC50 [7] | inhibition [8] | Activity [8] | further results
Cc1ccc(-c2cc(C(F)(F)F)nn2-c2ccc(S(N)(=O)=O)cc2)cc1 | – | – | – | – | inhibition [1]: Active
CCOC(=O)c1c(Nc2cccc(Cl)c2)[nH]c2c1cc(O)c1ccccc12 | 13% | 1600 nM | inactive | – | Activity [2]: 35%; IC50 ([3]; a549): Dose-dependent effect; IC50 ([3]; read-out: IC50): 7900 nM; Activity [5]: Non-toxic; inhibition [6]: inactive; inhibition [9]: 31%
CCOC(=O)c1c(Cc2ccccc2Cl)[nH]c2c1cc(O)c1ccccc12 | 14% | 100 nM | – | 89% | Activity [2]: 35%; IC50 ([3]; read-out: IC50): 20500 nM; inhibition [6]: inactive; inhibition [10]: inactive
CCOC(=O)c1c(Cc2cccc(Br)c2)[nH]c2c1cc(O)c1ccccc12 | – | – | – | 82% | –
CCOC(=O)c1c(Cc2cccc(F)c2)[nH]c2c1cc(O)c1ccccc12 | 5% | 500 nM | inactive | – | –
COc1ccc2c(c1)c(CC(=O)O)c(C)n2C(=O)c1ccc(Cl)cc1 [INDOMETHACIN] | – | – | – | – | inhibition [11]: Active; inhibition in vivo at 5 mg/kg [12]: 57%; inhibition [13]: Active
